Results: ChEMBL document CHEMBL5543124, “Lead Compound Development of SRC-3 Inhibitors with Improved Pharmacokinetic Properties and Anticancer Efficacy” (J Med Chem, 2024)
Active and inactive are the calls of the source. The calls are words filed in the database; no cut-off is given here.

Legend:
[1] = Half life in CD-1 mouse at 1 mg/kg,iv administration measured upto 48 hrs by LC-MS/MS analysis; assay type: ADME, organism-based; details: in vivo
Outline: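 Single intravenous bolus in ICR male mice (n = 3, 6 weeks); dosing solution 0.5 mg/mL in 20% DMSO, 16% PEG, 4% dextrose in PBS. Tail-vein blood (10 μL) taken at 2, 5, 15, 30 min and 1, 2, 4, 8, 24, 48 h. Plasma quantified by LC-MS/MS against a 0.5–1000 ng/mL calibration; parameters from non-compartmental analysis.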

[2] = test system: MDA-MB-468; assay: Cytotoxicity against human MDA-MB-468 cells assessed as chromatin accessibility alteration observed after 4 hrs by ATAC-seq analysis; assay type: functional, cell-based
Outline: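 MDA-MB-468 cells treated for 4 h (ATAC-seq) or 12 h (RNA-seq) before chromatin accessibility or transcript profiling.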

[3] = target: T1, Prostaglandin G/H synthase 2 (Homo sapiens, UniProt P35354); assay: Inhibition of COX2 (unknown origin); assay type: toxicity
T1 sequence (P35354 whole entry): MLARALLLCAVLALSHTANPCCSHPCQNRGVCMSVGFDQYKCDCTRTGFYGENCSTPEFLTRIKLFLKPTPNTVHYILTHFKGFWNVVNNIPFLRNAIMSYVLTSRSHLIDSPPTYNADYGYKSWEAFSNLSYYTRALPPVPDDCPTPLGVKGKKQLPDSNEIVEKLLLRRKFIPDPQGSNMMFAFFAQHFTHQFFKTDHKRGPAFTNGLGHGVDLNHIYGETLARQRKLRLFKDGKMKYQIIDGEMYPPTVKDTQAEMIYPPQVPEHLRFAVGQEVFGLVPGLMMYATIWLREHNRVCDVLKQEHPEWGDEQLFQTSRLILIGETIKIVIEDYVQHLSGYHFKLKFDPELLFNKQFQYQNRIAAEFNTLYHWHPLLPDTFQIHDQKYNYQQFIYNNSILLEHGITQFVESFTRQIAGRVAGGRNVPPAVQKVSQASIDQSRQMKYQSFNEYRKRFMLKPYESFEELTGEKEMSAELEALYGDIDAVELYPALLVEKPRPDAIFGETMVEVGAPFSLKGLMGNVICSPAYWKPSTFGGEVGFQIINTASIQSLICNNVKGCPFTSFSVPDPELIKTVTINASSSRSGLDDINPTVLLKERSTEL
Outline: (§1)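 Tested in a commercial off-target safety screening panel of 78 targets. Values reported as RC50, taken as IC50 except for agonist mode, where RC50 is EC50.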

[4] = Antitumor activity against patient derived MDA-PCa-118b cells xenografted in SCID mouse assessed as reduction in ratio of tumor area to femur area at 10 mg/kg,ip administration measured after 4 weeks by CT imaging analysis; assay type: functional, Homo sapiens; parameters: scale not given: the % may be the effect or the level left
Outline: (§2)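 AR-PDX 118b cells (1×10^5) injected via intra-femoral artery in male SCID mice (8–9 weeks). After 2 weeks, 10 mg/kg/day ip or vehicle for 4 weeks (n = 9/group). X-ray imaging every two weeks. At the end, femurs CT-scanned (5 per group) with 3D-reconstruction tumor size, and H&E histology used for tumor/femur area ratio.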

[5] = test system: MDA-PCa-118b; assay: Antitumor activity against patient derived MDA-PCa-118b cells xenografted in SCID mouse assessed as reduction in bone metastasis at 10 mg/kg,ip administration measured after 4 weeks by X-ray imaging analysis; assay type: functional, organism-based; details: Homo sapiens; outline: as §2
[6] = target: Voltage-gated inwardly rectifying potassium channel KCNH2 (Homo sapiens, UniProt Q12809); assay: Inhibition of hERG; assay type: toxicity
[7] = Toxicity in SCID mouse orthotopically xenografted with human Panc-1-Luc cells assessed as change in body weight at 10 mg/kg,ip administration once daily for 8 weeks; assay type: organism-based; details: in vivo, 1344 h
Outline: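 Male SCID mice (8 weeks) received orthotopic pancreatic implants of Panc-1-Luc cells (0.5×10^6 per mouse). Mice randomized by luciferase imaging (n=5 per group). From day 8, dosed 10 mg/kg i.p. or solvent vehicle once daily. Body weight recorded weekly; mice euthanized at day 63.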

[8] = target: T2, Endothelin-1 receptor (Homo sapiens, UniProt P25101); assay: Antagonist activity at EDNRA (unknown origin) by calcium flux assay; assay type: toxicity; outline: as §1
T2 sequence (P25101 whole entry): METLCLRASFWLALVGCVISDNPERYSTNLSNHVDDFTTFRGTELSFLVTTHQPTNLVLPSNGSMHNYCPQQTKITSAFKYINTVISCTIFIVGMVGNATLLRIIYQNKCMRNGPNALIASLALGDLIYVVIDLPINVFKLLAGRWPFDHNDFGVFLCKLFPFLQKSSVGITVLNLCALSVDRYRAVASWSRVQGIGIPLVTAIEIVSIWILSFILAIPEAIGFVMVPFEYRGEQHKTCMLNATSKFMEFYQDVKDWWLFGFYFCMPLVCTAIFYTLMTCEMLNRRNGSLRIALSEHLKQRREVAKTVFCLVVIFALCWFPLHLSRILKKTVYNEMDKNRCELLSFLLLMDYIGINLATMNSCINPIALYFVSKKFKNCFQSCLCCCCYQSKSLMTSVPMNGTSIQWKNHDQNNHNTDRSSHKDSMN

[9] = test system: PANC-1; assay: Cytotoxicity against human PANC-1 cells mediated with siRNA control assessed as inhibition of cell growth incubated for 72 hrs by MTT assay; assay type: functional, cell-based; details: PANC-1, 72 h
Outline: (§3)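 PANC-1 cells with stable lentiviral shRNA knockdown of SRC-3 or control shRNA; SRC-3 levels checked by western blot. Cells treated with a dose series for 72 h and viability read by MTT.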

[10] = test system: MDA-PCa-118b; assay: Antitumor activity against patient derived MDA-PCa-118b cells xenografted in SCID mouse assessed as reduction in tumor burden in femur at 10 mg/kg,ip administration measured after 4 weeks by CT imaging analysis; assay type: functional, organism-based; details: Homo sapiens; outline: as §2
[11] = Half life in CD-1 mouse at 10 mg/kg,po administration measured upto 48 hrs by LC-MS/MS analysis; assay type: ADME, organism-based; details: in vivo
Outline: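 Oral gavage in ICR male mice (n = 3); dosing solution 1 mg/mL in 20% DMSO, 16% PEG, 4% dextrose in PBS. Tail-vein blood (10 μL) taken at 15, 30 min and 1, 2, 4, 8, 24, 48 h. Plasma quantified by LC-MS/MS against a 0.5–1000 ng/mL calibration; parameters from a non-compartmental extravascular model.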

[12] = test system: Prostate cancer organoid; assay: Antitumor activity against patient derived Prostate cancer PDX organoid assessed as reduction in organoid formation measured after 2 weeks; assay type: functional, tissue-based; details: Homo sapiens
Outline: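 Single cells from prostate cancer PDX tumors (collagenase I/III digest); 20000 cells embedded in collagen gel and cultured overnight, then treated or vehicle for 14 days with at least 5 wells per dose. Organoids imaged and counted on day 14; groups compared by Student t test.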

[13] = test system: PANC-1; assay: Cytotoxicity against […] SRC-3.2 knockdown human PANC-1 cells assessed as inhibition of cell growth incubated for 72 hrs by MTT assay; assay type: functional, cell-based; details: PANC-1, 72 h; outline: as §3
[14] = Half life in human liver microsomes at 1 uM incubated for 30 mins in presence of NADPH by LC-MS/MS analysis; assay type: ADME, Microsome; details: 0.5 h
Outline: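 Human liver microsomes (1 mg/mL final) in 100 mM phosphate buffer with or without NADPH; compound at 1 μM final, 37 °C. Samples taken at 0, 5, 10, 20, 30 min (0 and 30 min without NADPH), quenched with cold acetonitrile containing internal standards, analysed by LC-MS/MS; verapamil as control.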

Voltage-gated inwardly rectifying potassium channel KCNH2, sequence (Q12809 whole entry): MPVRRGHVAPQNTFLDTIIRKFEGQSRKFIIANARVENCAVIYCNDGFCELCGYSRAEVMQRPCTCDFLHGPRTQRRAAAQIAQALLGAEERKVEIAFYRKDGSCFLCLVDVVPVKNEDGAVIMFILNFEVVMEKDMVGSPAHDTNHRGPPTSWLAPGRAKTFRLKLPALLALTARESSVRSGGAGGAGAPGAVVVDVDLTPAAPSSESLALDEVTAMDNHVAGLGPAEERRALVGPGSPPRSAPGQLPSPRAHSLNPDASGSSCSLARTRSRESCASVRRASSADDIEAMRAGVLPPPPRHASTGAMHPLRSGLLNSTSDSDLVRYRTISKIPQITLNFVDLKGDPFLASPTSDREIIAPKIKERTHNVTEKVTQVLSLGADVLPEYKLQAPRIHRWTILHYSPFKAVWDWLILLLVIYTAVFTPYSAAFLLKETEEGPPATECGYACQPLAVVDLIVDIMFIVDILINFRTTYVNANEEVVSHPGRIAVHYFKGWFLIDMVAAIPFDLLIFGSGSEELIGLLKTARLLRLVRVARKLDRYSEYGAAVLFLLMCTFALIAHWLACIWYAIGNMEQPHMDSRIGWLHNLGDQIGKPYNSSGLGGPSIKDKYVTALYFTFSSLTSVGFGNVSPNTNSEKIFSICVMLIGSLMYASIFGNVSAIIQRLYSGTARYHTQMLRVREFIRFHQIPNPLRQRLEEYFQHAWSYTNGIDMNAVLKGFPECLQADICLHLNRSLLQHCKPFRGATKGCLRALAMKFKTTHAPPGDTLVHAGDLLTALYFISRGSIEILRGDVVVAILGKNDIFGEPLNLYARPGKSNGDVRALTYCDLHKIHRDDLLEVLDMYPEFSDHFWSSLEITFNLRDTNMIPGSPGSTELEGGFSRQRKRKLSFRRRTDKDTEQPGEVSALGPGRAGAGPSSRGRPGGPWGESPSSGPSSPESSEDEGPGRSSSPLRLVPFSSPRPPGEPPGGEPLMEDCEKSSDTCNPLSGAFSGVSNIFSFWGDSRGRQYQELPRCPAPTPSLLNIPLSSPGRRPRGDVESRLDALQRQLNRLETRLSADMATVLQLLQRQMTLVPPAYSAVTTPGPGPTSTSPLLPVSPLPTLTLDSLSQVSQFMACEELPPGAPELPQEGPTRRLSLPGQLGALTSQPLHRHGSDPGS

t1/2 [1]: 22.5 h | t1/2 [11]: 14.3 h | t1/2 [14]: 8.49 min
Compound: C/C(=N\N=c1/[nH]c2cc(F)c(F)cc2n1C)c1ccc(F)cn1
Activity [2]: Active | IC50 [3]: 3000 nM | Activity [4]: >50% | Activity [5]: Active | IC50 [6]: 2700 nM | Activity [7]: Non-Toxic | IC50 [8]: 4000 nM | IC50 [9]: 25.2 nM | Activity [10]: Active | Activity [12]: Active | IC50 [13]: 119 nM
